Kir21 block: Kir2.1 (mouse) channel inhibition; B-score at 10 µM; AID 1672; hit rate 0.85% among 310,000; P35561; HEK293-Kir2.1, FluxOR thallium flux fluorescence; hits give low values;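 active means fluorescence ratio B-score at or below minus 3 SD of library scores, with starting-brightness B-score within 2 SD, cut at about -4.2 in these data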;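 further: channel flux triggered by added potassium and thallium sulfate stimulus; B-score of peak minus minimum fluorescence over baseline after thallium stimulus; more negative B-score means stronger Kir2.1 block with less thallium influx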
KCNK3 block: human KCNK3 channel inhibition, primary screen | O14649 | CHO-KCNK3 thallium flux, FluxOR fluorescence; hits give low values | B-score at 10 µM | hit rate 0.84% among 340,000;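 active means B-score under library mean minus 4 SD, starting fluorescence ratio at most library mean plus 5 SD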;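 further: more negative B-score means stronger inhibition of thallium flux through KCNK3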
KCNQ1 pot: human KCNQ1 channel potentiation or activation; P51787; CHO-K1 KCNQ1, thallium flux FluxOR fluorescence; hits give high values; B-score at 10 µM; hit rate 0.35% among 310,000; AID 2648;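 active means fluorescence ratio B-score, a plate-corrected score, at least three library SD, with initial intensity B-score within 5 SD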
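System: Stable KCNQ1 CHO-K1 line | Incubation: 90 min dye loading and 20 min compound exposure, both at room temperature | Measure: Ratio B score | Medium: Assay buffer for compound exposure, DMSO matched across wells | Compound dosing: Single-concentration screen | Probe or stimulus: K+/Tl+ depolarizing stimulus | Measured by: Kinetic FluxOR fluorescence, 10 s baseline plus 110 s post-stimulus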
KCNK9 block: human KCNK9 channel inhibition; HEK293 KCNK9, FluxOR thallium flux fluorescence; hits give low values; B-score at 10 µM; AID 488922; hit rate 1.2% among 310,000;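 active means ratio B-score over 3 SD below the library mean, with starting fluorescence within 5 SD of its mean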;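 further: negative B-score means less thallium flux so channel inhibition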
Target sequence (Q9NPC2 whole entry, looked up): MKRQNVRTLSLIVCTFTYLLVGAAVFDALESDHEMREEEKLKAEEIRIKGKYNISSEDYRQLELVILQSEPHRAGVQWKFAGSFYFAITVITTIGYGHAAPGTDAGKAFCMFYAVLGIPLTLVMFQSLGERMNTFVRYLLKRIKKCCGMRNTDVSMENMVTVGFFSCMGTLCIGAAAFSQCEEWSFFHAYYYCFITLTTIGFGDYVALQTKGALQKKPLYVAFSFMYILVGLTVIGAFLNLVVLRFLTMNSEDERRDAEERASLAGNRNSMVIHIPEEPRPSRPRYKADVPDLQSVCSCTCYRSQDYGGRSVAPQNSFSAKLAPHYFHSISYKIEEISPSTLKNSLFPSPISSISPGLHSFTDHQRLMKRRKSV
KCNQ1 inh: inhibitors of human KCNQ1 potassium channel; CHO-K1 KCNQ1, FluxOR thallium flux fluorescence; hits give high values; hit rate 1.3% among 310,000; P51787; AID 2642; B-score at 10 µM;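 active means compounds whose thallium flux B-score, printed positive for inhibition, exceeds three library SD while starting fluorescence stays within three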;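 further: channel opened by potassium depolarization with thallium stimulus after 20 min compound exposure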
hERG rescue: shields human hERG channel from block by proarrhythmic agents; Q12809; CHO-hERG, FluxOR thallium flux, dofetilide IC70 present; hit rate 0.51% among 310,000; activation (rescue from dofetilide block), less the hit threshold, % at 10 µM;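 active means activation above the mean of controls blocked by dofetilide plus 5 SD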;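 further: thallium influx through hERG after potassium depolarization seen as dye fluorescence rise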
Of the large screens only hits and unclear results are named; the others gave an inactive call. Hits are enriched below; roughly 3.7% of the tested compounds scored in any of these assays.

O=C(Nc1ccc(Cn2ccnc2)cc1)c1cccc(C(F)(F)F)c1	none
Cc1cccc(N2C(=O)/C(=C\c3ccc(OC(F)F)cc3)c3ccccc3C2=O)c1	Kir21 block -4.35
COc1ccc(CNCC(O)COc2ccc(C(C)(C)c3ccccc3)cc2)cc1 (centres undefined)	Kir21 block -5.7
Cc1cccc(NC(=S)N/C(=N/S(=O)(=O)c2ccccc2)c2ccccc2)c1	hERG rescue 5.2
CCOc1ccccc1C(=O)N[C@H](C(=O)OCc1cc(=O)oc2cc(C)ccc12)C(C)C	KCNK9 block -6.72
Cc1[nH][nH]c(=O)c1C(c1ccc(-c2cccc(Cl)c2)o1)c1c(C)[nH][nH]c1=O	Kir21 block -6.62
COCCn1c(N)c(C(=O)c2cccc(S(=O)(=O)N3CCCCCC3)c2)c(=O)[nH]c1=O	none (no result: Kir21 block, KCNQ1 pot, KCNK9 block, KCNQ1 inh, hERG rescue)
CC/C(C)=N/NS(=O)(=O)c1ccc(C)c([N+](=O)[O-])c1	none
CCc1ccc(-n2cc(-c3ccc(F)cc3)[n+]3c2SCCC3)cc1	KCNQ1 inh 6
N=c1c2c(ncn1CCCO)Oc1c(ccc3ccccc13)C2c1ccccc1 (centres undefined)	none
CC1C(=O)C(C)C(c2ccc(Br)cc2)NC1c1ccc(Br)cc1 (centres undefined)	KCNQ1 inh 6
CCOc1ccc(/C=C/C(O)=C2/C(=O)NC3(C)CC2c2ccccc2O3)cc1OC (centres undefined)	none
CCOC(=O)c1c(C)n(-c2ccccc2)c2ccc(O)c(CN(C)C)c12	Kir21 block -4.74
COc1ccccc1CNCc1cccc(Oc2ccccc2)c1	Kir21 block -8.8, KCNQ1 pot 8
COc1ccc(OCCSc2ncn[nH]2)cc1	none
Cc1ccccc1C1C(C#N)=C2N=C(N)c3c(sc4c3CCCCC4)N2C2=C1C(=O)CCC2 (centres undefined)	KCNK9 block -6.8
c1ccc(-c2csc3nnc(SCc4ccc5c(c4)OCCO5)n23)cc1	Kir21 block -5.2
Cc1ccccc1C(=O)NC1CCN(CC(=O)Nc2ccccc2Cl)CC1	none
CCOc1ccc(CNCCc2ccc(S(N)(=O)=O)cc2)cc1	none
Cc1ccc(C(C[N+](=O)[O-])Sc2ccc(N)cc2)cc1 (centres undefined)	none
Cc1cc(=O)oc2cc(OCC(=O)Nc3ccccc3C(N)=O)c(Cl)cc12	none
O=C(NCc1ccc(/C=c2\sc3n(c2=O)CCN=3)o1)C(=O)Nc1ccccc1	none (no result: KCNK3 block)
COc1ccc(/C=N\NC(=O)c2ccccc2OC)cc1COc1ccccc1C	none
N#CC1=C(SCc2ccccc2)NC(=O)CC1c1ccccc1 (centres undefined)	Kir21 block -11.1
COc1ccc(C(CNC(=O)c2cccc(S(=O)(=O)Nc3ccc(F)cc3)c2)N2CCCCC2)cc1 (centres undefined)	none (no result: Kir21 block, KCNQ1 pot, KCNK9 block, KCNQ1 inh, hERG rescue)
COc1ccc(-c2[nH]ncc2CNCCc2ncccc2C)cc1F	none
COc1ccc(C2=Nn3c(nnc3C(F)(F)F)SC2)cc1	none
N#CC1=C(SCc2ccccc2)NC(=O)CC1c1ccco1 (centres undefined)	Kir21 block -9.1
O=C(CSc1nc2nc(-c3cccs3)cc(C(F)(F)F)c2c(=O)[nH]1)Nc1ccc(F)c(F)c1	KCNQ1 inh 7
CNC(=O)c1sc(N2N=C3/C(=C/c4ccccc4)CCCC3C2c2ccccc2)nc1C (centres undefined)	KCNK9 block -8.7
CCCc1cc(-c2nc(N)ncc2-c2csc(C)n2)c(O)cc1OC	Kir21 block -6.4
Cc1ccc(NC(=O)COc2ccc(N(C)S(=O)(=O)c3ccc(F)cc3)cc2)cc1	none (no result: Kir21 block, KCNQ1 pot, KCNK9 block, KCNQ1 inh, hERG rescue)
O=C1NC(=S)S/C1=C\c1cccc([N+](=O)[O-])c1	none (no result: Kir21 block, KCNQ1 pot, KCNK9 block, KCNQ1 inh, hERG rescue)
N#CCc1ccc(Oc2ncc(C(F)(F)F)cc2Cl)cc1	none
CCN(CC)C(=O)Oc1nnc(SC(C)C)n1-c1ccc(Cl)c(Cl)c1	none
CC1CC2(CCCCC2)Nc2ccc3ccccc3c21 (centres undefined)	none
Cc1ccc(-n2nnnc2C(Cl)c2nnnn2-c2ccc(C)cc2)cc1	Kir21 block -12
O=C(CN(Cc1ccccc1)S(=O)(=O)c1cccc(C(F)(F)F)c1)NC1CCCCC1	none
COc1ccc(/C=N\NC(=S)SCN2C(=O)C3CCC(C)(C2=O)C3(C)C)cc1 (centres undefined)	KCNQ1 pot 16
CCCCn1c(N)c(N(CCC(C)C)C(=O)C2CC(=O)N(c3ccc(OC)cc3OC)C2)c(=O)[nH]c1=O (centres undefined)	none
O=c1sc2ccccc2n1COc1ccccc1	none (no result: Kir21 block, KCNQ1 pot, KCNK9 block, KCNQ1 inh, hERG rescue)
COc1cc(NC(=O)CSc2ncnc3sc4c(c23)CCC(C)C4)c(C(=O)O)cc1OC (centres undefined)	KCNQ1 pot 39, hERG rescue 51
Cc1cc(C=O)c2c(c1)C=CC1(Oc3ccccc3C(=O)N1C)O2 (centres undefined)	hERG rescue 20.7 (no result: KCNK3 block)
N#Cc1cccc(NC(=O)c2nc(-c3ccccc3)n(-c3ccccc3)n2)c1	hERG rescue 7.1
NNc1nnc2c3cc(F)ccc3n(CCc3ccccc3)c2n1	none
CC(C)(c1ccccc1)c1ccc(OCC(O)CNC2CCN(Cc3ccccc3)CC2)cc1 (centres undefined)	Kir21 block -4.87, KCNK9 block -7.53, KCNQ1 inh 8
CCn1c(SC/C=C/c2ccccc2)nnc1-c1cccs1	Kir21 block -7.8
CCN1C[C@@H]2[C@@H]3C(=O)N(C)C(=O)[C@@H]3[C@](CC)(C(=O)OC)N2C1=NCc1ccccc1	none (no result: Kir21 block, KCNQ1 pot, KCNK9 block, KCNQ1 inh, hERG rescue)
CCOc1ccc(S(=O)(=O)N/N=C2/CC(c3ccccc3)Oc3ccccc32)cc1 (centres undefined)	none
O=c1[nH]c(/C(=N\O)c2ccccc2)no1	KCNK9 block -7.2
O=C(CCC(=O)OCc1ccc([N+](=O)[O-])cc1Cl)Nc1ccccc1	none
COC(=O)c1ccccc1CSc1nsc(/C=C/N(C)C)c1C#N	KCNQ1 inh 6
Cc1ccc(C(C(=O)NCc2ccccc2)N(Cc2cccs2)C(=O)c2ccc3c(c2)OCCO3)cc1 (centres undefined)	none
COCCN(C(=O)COC(=O)C(c1ccccc1)c1ccccc1)c1c(N)n(Cc2ccccc2)c(=O)[nH]c1=O	none
O=[N+]([O-])c1ccc(NC(=S)NCCc2ccc(Cl)cc2)cc1	KCNQ1 inh 8
CC(C)c1ccc2c(c1)C(c1cccs1)=NNC(c1ccncc1)=N2	KCNK9 block -7.4
CN(C)CCCn1cnc2c(c1=N)C(c1ccccc1)c1ccc3ccccc3c1O2 (centres undefined)	Kir21 block -7.2
O=C(N/N=C/c1cn(-c2ccccc2)nc1-c1cccs1)c1ccc(Cl)cc1	none
CN(c1ccccc1)S(=O)(=O)c1cccc(C(=O)OCC(=O)NCc2ccco2)c1	hERG rescue 11
O=[N+]([O-])c1cccc(-c2nnc3ccccn23)c1	none (no result: KCNK3 block)
COc1ccc(Nc2oc(COc3ccccc3F)nc2C#N)cc1	KCNK9 block -8
CCOC(=O)c1cc(NC(=O)N(CC)CC)c(C)nc1C	none
Cc1ccc(OCCC(=O)OCC(=O)Nc2ccc(C)c(S(=O)(=O)N3CCOCC3)c2)cc1	none (no result: Kir21 block, KCNQ1 pot, KCNK9 block, KCNQ1 inh, hERG rescue)

High-throughput results as filed in PubChem BioAssay.
